One block for each compound: values may come before it.
Key:
Format in all cases: cell-based
human CFTR [1] = biological target: T1, human CFTR (Homo sapiens, UniProt P13569); assay: Conventional plate reader YFP fluorescence iodide influx assay, CFTR
human CFTR [2] = biological target: T1, human CFTR; assay: Single-shot microfluidics YFP fluorescence iodide influx assay, CFTR
human TMEM16A = biological target: T2, human TMEM16A (Homo sapiens, UniProt Q5XXA6, DEL476-501); assay: Single-shot microfluidics YFP fluorescence iodide influx assay, TMEM16A; details: TMEM16A-expressing FRT cells; fitted dose-response, Fig. 4B
T2 sequence (Q5XXA6 with tags, fused parts or gaps isoform Q5XXA6-5 DEL539-564): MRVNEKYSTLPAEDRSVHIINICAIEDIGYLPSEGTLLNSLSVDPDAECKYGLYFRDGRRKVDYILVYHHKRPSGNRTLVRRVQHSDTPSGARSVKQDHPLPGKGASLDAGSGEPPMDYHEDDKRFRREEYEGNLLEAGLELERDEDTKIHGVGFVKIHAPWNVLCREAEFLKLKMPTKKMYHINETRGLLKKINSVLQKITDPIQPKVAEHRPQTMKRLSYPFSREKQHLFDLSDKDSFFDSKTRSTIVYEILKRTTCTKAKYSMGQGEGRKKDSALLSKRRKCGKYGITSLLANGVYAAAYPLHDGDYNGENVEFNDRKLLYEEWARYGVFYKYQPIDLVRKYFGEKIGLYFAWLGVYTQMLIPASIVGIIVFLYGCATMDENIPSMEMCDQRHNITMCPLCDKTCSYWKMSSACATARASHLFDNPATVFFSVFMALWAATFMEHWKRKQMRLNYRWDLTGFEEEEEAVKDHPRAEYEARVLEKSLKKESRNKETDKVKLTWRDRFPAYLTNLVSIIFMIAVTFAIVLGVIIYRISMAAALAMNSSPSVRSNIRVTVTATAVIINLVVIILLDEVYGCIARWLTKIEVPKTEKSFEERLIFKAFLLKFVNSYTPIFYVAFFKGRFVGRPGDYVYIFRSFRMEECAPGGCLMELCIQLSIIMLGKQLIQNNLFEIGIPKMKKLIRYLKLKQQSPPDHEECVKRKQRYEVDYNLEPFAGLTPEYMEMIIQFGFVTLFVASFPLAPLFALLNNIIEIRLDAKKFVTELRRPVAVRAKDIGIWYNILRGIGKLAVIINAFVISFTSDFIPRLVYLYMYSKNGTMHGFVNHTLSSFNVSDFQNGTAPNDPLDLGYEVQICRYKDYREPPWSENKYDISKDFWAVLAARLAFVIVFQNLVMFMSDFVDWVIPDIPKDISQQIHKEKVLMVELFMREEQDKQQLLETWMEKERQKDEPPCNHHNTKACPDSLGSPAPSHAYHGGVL
How it was run: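 FRT cells stably co-expressing human TMEM16A (abc isoform) and YFP-F46L/H148Q/I152L were grown 8–24 h at 37 °C under perfusion on fibronectin-coated coverglass. Cells were perfused 10 min with a gradient between PBS and PBS containing 30 μM test compound. Solution was then switched to 70 mM I− plus 50 μM ATP. YFP fluorescence was imaged at 2 Hz, and the Hill equation was fitted.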

T1 sequence (P13569 whole entry): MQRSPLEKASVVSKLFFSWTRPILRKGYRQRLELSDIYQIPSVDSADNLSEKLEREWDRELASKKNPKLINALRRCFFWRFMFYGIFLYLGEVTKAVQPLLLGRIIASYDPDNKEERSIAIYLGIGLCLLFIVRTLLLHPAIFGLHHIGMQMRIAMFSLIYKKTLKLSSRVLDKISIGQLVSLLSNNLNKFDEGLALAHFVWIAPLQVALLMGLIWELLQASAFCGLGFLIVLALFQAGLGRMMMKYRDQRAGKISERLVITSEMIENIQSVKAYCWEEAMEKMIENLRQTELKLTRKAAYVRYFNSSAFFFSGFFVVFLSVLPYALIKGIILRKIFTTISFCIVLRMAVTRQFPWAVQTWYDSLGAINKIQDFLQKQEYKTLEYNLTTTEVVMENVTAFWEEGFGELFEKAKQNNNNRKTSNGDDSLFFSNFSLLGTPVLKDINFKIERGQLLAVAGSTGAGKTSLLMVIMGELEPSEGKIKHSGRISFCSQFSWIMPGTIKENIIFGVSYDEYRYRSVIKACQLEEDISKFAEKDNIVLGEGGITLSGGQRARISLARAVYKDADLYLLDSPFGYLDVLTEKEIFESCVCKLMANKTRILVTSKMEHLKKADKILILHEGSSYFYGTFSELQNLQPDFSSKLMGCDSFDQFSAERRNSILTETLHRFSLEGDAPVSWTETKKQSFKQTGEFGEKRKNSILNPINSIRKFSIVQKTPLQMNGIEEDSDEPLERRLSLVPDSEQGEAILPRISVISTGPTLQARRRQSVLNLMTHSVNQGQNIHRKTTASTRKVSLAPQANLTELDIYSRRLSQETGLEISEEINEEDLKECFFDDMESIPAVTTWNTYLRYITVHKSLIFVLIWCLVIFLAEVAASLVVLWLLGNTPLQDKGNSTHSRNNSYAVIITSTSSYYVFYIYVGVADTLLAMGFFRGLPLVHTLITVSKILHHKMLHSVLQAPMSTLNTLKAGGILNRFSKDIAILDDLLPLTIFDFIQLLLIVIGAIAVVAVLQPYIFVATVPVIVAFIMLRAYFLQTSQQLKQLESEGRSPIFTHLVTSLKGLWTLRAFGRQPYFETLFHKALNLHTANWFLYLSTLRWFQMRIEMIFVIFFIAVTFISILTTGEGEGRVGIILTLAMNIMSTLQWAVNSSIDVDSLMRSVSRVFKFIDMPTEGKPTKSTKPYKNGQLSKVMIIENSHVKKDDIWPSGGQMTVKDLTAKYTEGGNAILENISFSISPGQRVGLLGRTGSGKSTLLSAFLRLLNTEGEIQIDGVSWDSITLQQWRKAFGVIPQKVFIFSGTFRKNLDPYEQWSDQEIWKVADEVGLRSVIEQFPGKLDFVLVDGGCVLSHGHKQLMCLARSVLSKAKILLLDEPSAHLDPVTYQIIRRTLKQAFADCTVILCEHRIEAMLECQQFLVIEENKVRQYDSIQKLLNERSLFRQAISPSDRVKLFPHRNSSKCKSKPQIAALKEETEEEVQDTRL

Compound: C=C[C@@]1(C)CC(=O)[C@]2(O)[C@@]3(C)[C@@H](O)CCC(C)(C)[C@@H]3[C@H](O)[C@H](OC(C)=O)[C@@]2(C)O1 [forskolin]
IC50 (human CFTR [1]): 2.9 ± 0.4 µM
IC50 (human CFTR [2]): 3.2 ± 0.2 µM
nH (Hill coefficient, CFTR activation, single-shot microfluidics) (human CFTR [2]; CFTR-expressing FRT cells, fitted dose-response, Fig. 3C): 1.8

nH (Hill coefficient, CFTR inhibition, single-shot microfluidics) (human CFTR [2]; CFTR-expressing FRT cells, 5 μM forskolin, fitted dose-response, Fig. 3E): 1.4
Compound: CFTRinh-172

nH (Hill coefficient, TMEM16A inhibition, single-shot microfluidics) (human TMEM16A): 2.2
Compound: CCc1c(C)nc(SCC(=O)Nc2nc(-c3ccc(OC)cc3)cs2)[nH]c1=O [TMinh-A01]

Source: paper PMC3904508 (Lab on a chip, 2013)
